Paper PMC2685098 (Nucleic Acids Research, 2009)
Read-outs that look alike come from different tables or passages of the source.

Key:
[1] = molecular target: T1, AIRE-PHD1 Glu298Ala (Homo sapiens, UniProt O43918, E298A); assay: Isothermal titration calorimetry; format: binding; settings: AIRE-PHD1 Glu298Ala mutant, ITC 23°C, pH 7.2
T1 sequence (O43918 293-354 E298A): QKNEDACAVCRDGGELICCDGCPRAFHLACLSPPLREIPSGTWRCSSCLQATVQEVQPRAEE
Method in brief: (§1)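 Recombinant AIRE-PHD1 (Gln293–Glu354) point mutants, made by overlap-extension PCR and mass-verified by MALDI, at 40–85 μM in 20 mM phosphate, 150 mM NaCl, 2 mM β-mercaptoethanol, 50 μM ZnCl2, pH 7.2. Synthetic H3 1–10 peptides (0.54–2.5 mM) were injected 28–57 times at 15 min spacing, 23°C, stirring 307 rpm. Heats were corrected for dilution and fitted to a one-site model by nonlinear least squares. Run in duplicate.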

[2] = molecular target: T2, AIRE-PHD1 Asp304Ala (Homo sapiens, UniProt O43918, D304A); assay: Isothermal titration calorimetry; format: binding; settings: AIRE-PHD1 Asp304Ala mutant, ITC 23°C, pH 7.2
T2 sequence (O43918 293-354 D304A): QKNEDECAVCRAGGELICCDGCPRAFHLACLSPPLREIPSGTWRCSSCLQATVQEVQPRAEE
Method in brief: as §1

[3] = molecular target: T3, AIRE-PHD1 wild type (Homo sapiens, UniProt O43918); settings: AIRE-PHD1 wt, ITC; previous experiments; ref [22]; cited from earlier work
T3 sequence (O43918 293-354): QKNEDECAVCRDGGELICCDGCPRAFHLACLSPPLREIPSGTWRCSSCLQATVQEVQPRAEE

[4] = molecular target: T4, AIRE-PHD1 Glu307Ala (Homo sapiens, UniProt O43918, E307A); assay: Isothermal titration calorimetry; format: binding; settings: AIRE-PHD1 Glu307Ala mutant, ITC 23°C, pH 7.2
T4 sequence (O43918 293-354 E307A): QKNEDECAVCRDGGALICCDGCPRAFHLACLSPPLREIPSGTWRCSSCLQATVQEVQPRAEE
Method in brief: as §1

[5] = molecular target: T3, AIRE-PHD1 wild type; assay: Isothermal titration calorimetry; format: binding; settings: for ΔG / −TΔS: AIRE-PHD1 wt, ITC 23°C, pH 7.2, duplicate, ND = not detectable
[6] = molecular target: T3, AIRE-PHD1 wild type; assay: Tryptophan fluorescence titration; format: binding
[7] = tested on: GST-AIRE-PHD1; assay: Peptide pull-down / in vitro binding assays; design: species or system human; settings: in vitro: fluorescence titrations, ITC and peptide pull-down assays
[8] = molecular target: first PHD finger of autoimmune regulator (AIRE-PHD1), wild type (human) (UniProt O43918); assay: ITC
[9] = molecular target: first PHD finger of autoimmune regulator (AIRE-PHD1), wild type (human) (UniProt O43918); assay: other fluorescence titration
[10] = molecular target: T5, AIRE-PHD1 Asp304Ala (human, UniProt O43918 293-354, Asp304Ala); assay: ITC
T5 sequence (looked up): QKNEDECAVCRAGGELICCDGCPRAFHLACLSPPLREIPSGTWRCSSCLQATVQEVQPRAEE

[11] = molecular target: T6, AIRE-PHD1 Glu307Ala (human, UniProt O43918 293-354, Glu307Ala); assay: ITC
T6 sequence (looked up): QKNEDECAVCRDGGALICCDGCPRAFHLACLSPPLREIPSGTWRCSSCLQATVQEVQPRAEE

[12] = molecular target: T7, AIRE-PHD1 Glu298Ala (human, UniProt O43918 293-354, Glu298Ala); assay: ITC
T7 sequence (looked up): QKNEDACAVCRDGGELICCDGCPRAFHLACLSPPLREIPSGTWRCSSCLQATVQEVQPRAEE

[13] = molecular target: T5, AIRE-PHD1 Asp304Ala; assay: other fluorescence titration
[14] = molecular target: T6, AIRE-PHD1 Glu307Ala; assay: other fluorescence titration
[15] = molecular target: T7, AIRE-PHD1 Glu298Ala; assay: other fluorescence titration
[16] = molecular target: T8, first PHD finger of autoimmune regulator (AIRE-PHD1), wild type (human, UniProt O43918 293-354); assay: ITC
T8 sequence (looked up): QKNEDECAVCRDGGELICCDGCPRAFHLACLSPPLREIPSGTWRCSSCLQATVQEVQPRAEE

[17] = molecular target: T8, first PHD finger of autoimmune …; assay: other fluorescence titration

## C[C@H](N)C(=O)N[C@@H](CCCNC(=N)N)C(=O)N[C@H](C(=O)N[C@@H](CCCCN)C(=O)N[C@@H](CCC(N)=O)C(=O)N[C@H](C(=O)N[C@@H](C)C(=O)N[C@@H](CCCNC(=N)N)C(=O)N[C@@H](CCCCN)C(=O)N[C@@H](CO)C(=O)O)[C@@H](C)O)[C@@H](C)O [H3K4me0]
[1]
  ΔG: -24.7 ± 0.42 kJ/mol
  ΔH: -30.1 ± 0.42 kJ/mol
  −TΔS: 5.44 ± 0.42 kJ/mol
[2]
  ΔG: -21.8 ± 1.7 kJ/mol
  ΔH: -22.2 ± 1.7 kJ/mol
  −TΔS: 0.42 ± 1.7 kJ/mol
[3]
  ΔG: -29.7 ± 0.42 kJ/mol
  ΔH: -38.9 ± 0.42 kJ/mol
  −TΔS: 9.2 ± 0.42 kJ/mol
[4]
  ΔG: -24.7 ± 0.42 kJ/mol
  ΔH: -28 ± 0.42 kJ/mol
  −TΔS: 2.9 ± 0.42 kJ/mol

## C[C@H](N)C(=O)N[C@@H](CCCNC(=N)N)C(=O)N[C@H](C(=O)N[C@@H](CCCCN)C(=O)N[C@@H](CCC(N)=O)C(=O)N[C@H](C(=O)N[C@@H](C)C(=O)N[C@@H](C)C(=O)N[C@@H](CCCCN)C(=O)N[C@@H](CO)C(=O)O)[C@@H](C)O)[C@@H](C)O [H3R8AK4me0]
[5]
  ΔG: -24.3 ± 1.3 kJ/mol
  −TΔS: 6.69 ± 1.3 kJ/mol

## C[C@H](N)C(=O)N[C@@H](CCCNC(=N)N)C(=O)N[C@H](C(=O)N[C@@H](CCCCN)C(=O)N[C@@H](CCC(N)=O)C(=O)N[C@H](C(=O)N[C@@H](C)C(=O)N[C@@H](CCCNC(=N)N)C(=O)N[C@@H](CCCCN)C(=O)N[C@@H](COP(=O)(O)O)C(=O)O)[C@@H](C)O)[C@@H](C)O [H3S10Ph K4me0]
[6]
  Kd: 7.6 ± 1.2 µM
[5]
  Kd: 24.7 ± 0.2 µM
  ΔG: -26.4 ± 0.42 kJ/mol
  −TΔS: 13.8 ± 0.42 kJ/mol

## H3R2me2asK4me0: H3 1-10 peptide, asymmetric di-methylation of R2
[7]
  AIRE-PHD1 binding (in words): strongly reduced AIRE-PHD1 binding

## histone H3 peptide (1-10) mono-methylated at R2, H3R2me1K4me0
[8]
  Kd: 199 µM
  dH: -19.2 kJ/mol
[9]
  Kd: 248 µM

## histone H3 peptide (1-10) phosphorylated at S10, H3S10PhK4me0
[8]
  Kd: 24.7 µM
[9]
  Kd: 7.6 µM

## ARTKQTARKS [non-modified histone H3 tail peptide H3K4me0 (residues 1-10)]
[10]
  Kd: 123 ± 6.7 µM
  dH: -22.2 ± 1.67 kJ/mol
[11]
  Kd: 40.6 ± 0.5 µM
  dH: -28 ± 0.418 kJ/mol
[12]
  Kd: 43.4 ± 0.5 µM
  dH: -30.1 ± 0.418 kJ/mol
[13]
  Kd: 80 µM
[14]
  Kd: 19 ± 2.4 µM
[15]
  Kd: 28.1 ± 2.1 µM

## ARTKQTAAKS [mutant histone H3 peptide (1-10) H3R8AK4me0]
[16]
  Kd: 55.9 µM
  dH: -30.5 ± 1.26 kJ/mol
[17]
  Kd: 52.8 ± 4.9 µM
